High-throughput results as filed in PubChem BioAssay.
HEK293 NFkB inh – inhibitors of PMA/ionomycin-induced NF-kB reporter, primary screen, antigen receptor NF-kB inhibitor project, cell-based, HEK-293 luciferase reporter, luminescence | HEK-293 NF-kB luciferase reporter | inhibition, % at 3 µM | hit rate 0.21% among 62,000;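 active = inhibition above the mean of all tested compounds plus 3 SD, cut at about 40% in these data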;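 note: 0% = stimulated DMSO wells and 100% = 10 µM reference inhibitor 5653914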
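Reagent: PMA plus ionomycin mix as NF-kB-activating stimulus. Assay system: NF-kB luciferase reporter HEK-293 cells. Technique: luminescence from luciferase substrate reagent. Incubation: 1 h compound pre-incubation, 16 h PMA/ionomycin at 37 °C. Benchmarks: DMSO only as uninhibited control, 10 µM reference inhibitor as full inhibition. Repeats: tested once.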
PLK1 PBD inh – Plk1 polo box domain binding inhibitors, primary screen, biochemical, fluorescence polarization. Serine/threonine-protein kinase PLK1 (Homo sapiens), P53350. Plk1 PBD phosphopeptide binding. inhibition, %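 (tested at about 20 µM)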. hit rate 0.13% among 97,000. AID 693, 2007; in the data active = inhibition above about 34%, passing the limit was not always enough
PLK1 inh – human PLK1 kinase inhibitors, primary screen, biochemical, TR-FRET. inhibition, % at 10 µM. recombinant PLK1 kinase, TR-FRET peptide phosphorylation. hit rate 0.53% among 97,000. AID 619, 2007. Serine/threonine-protein kinase PLK1 (Homo sapiens), P53350;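 active = inhibition of 50% or more in the single-concentration screen; inactive = inhibition below 50%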;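 note: 0% = DMSO max control and 100% = H-89 dihydrochloride min control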
HePTP inhibitor – inhibitors of human HePTP phosphatase, primary screen, biochemical, absorbance, leukemia target; Tyrosine-protein phosphatase non-receptor type 7 (Homo sapiens), P35236; recombinant HePTP phosphatase activity, OD absorbance; inhibition, % at 20 µM; hit rate 0.64% among 110,000; AID 521, 2006; in the data active = inhibition above about 50%;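 note: plate controls were vehicle for no effect and reference inhibitor for full effect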
AP complement – alternative complement pathway inhibitors, primary screen, biochemical, ELISA, human serum, orthogonally pooled compounds; hit rate 0.08% among 62,000; LPS-coated ELISA, C3 deposition; tested in compound mixtures; inhibition, % at 5 µM;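 active = inhibition above 30% in each of the two pooled mixtures holding the compound, so the lower value exceeds 30%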;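 note: 0% = serum in Mg-EGTA without compound and 100% = EDTA serum blank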
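Test system – human serum alternative complement pathway, C3 deposition on LPS-coated wells · Buffer or medium – diluted human serum in Mg2+-EGTA GVB++ · Compound dosing – 5 µM each compound, pools of ten, 50 µM per pool · Schedule – 1 h serum-compound exposure at 37 °C · Measured by – Anti-C3 ELISA, OD 450 nm · Read-out basis – percent inhibition of C3 deposition onto LPS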
Pyk2 oligo antag – antagonists of Pyk2 self-association, primary screen, Q293 cells, FERM NanoBiT luminescence, HTS; Protein-tyrosine kinase 2-beta (Homo sapiens), Q14289; active compounds read low; z-score (the deposit names both 25 µM and 10 µM); hit rate 0.83% among 99,000; AID 1347419, 2020;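 active = Z-score of -3 or lower, scaled per plate to the spread of control and sample wells; inactive = z-score above -3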;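 note: negative z-score means lost luminescence so less FERM oligomerization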
Active calls of the source: *; / = no result given. Rows were chosen to be rich in hits. Some 1.5% of all compounds tested hit in one or more screens of this group.

SMILES	HEK293 NFkB inh	PLK1 PBD inh	PLK1 inh	HePTP inhibitor	AP complement	Pyk2 oligo antag
COc1ccc(S(=O)(=O)N2CCN(C(=O)c3ccc(-c4ccccc4)cc3)CC2)cc1	/	/	/	2.0	/	/
C=CCN1C(=O)/C(=C\c2ccc(-c3ccc(F)cc3)o2)C(=O)NC1=S	/	/	/	62.1*	/	/
COc1cccc(-c2nc(CS(=O)CC(=O)NC3CC3)c(C)o2)c1 (centres undefined)	14.5	-11.9	69.3*	6.0	19.7	/
Cc1ccc(/C(O)=C/c2nc3ccccc3oc2=O)o1	/	/	/	3.6	/	/
COc1cc(Br)c(/C=C2/C(=O)N(c3ccc(C)cc3)N=C2C)cc1OC	/	/	/	-1.2	/	/
O=C(c1ccccc1Cl)N1CCN(C/C=C/c2ccccc2)CC1	/	/	/	9.7	/	/
O=C(O)c1ccccc1SC1CC(=O)N(c2ccc(F)cc2)C1=O (centres undefined)	/	/	/	4.8	/	/
N#Cc1c(-c2ccc(F)cc2)c(C#N)c2nc3ccccc3n2c1N	/	/	/	-13.9	/	/
O=c1[nH]c(=O)n(-c2ccccc2)c2c1C(C(F)(F)F)(C(F)(F)F)N=C(CCC1CCCCC1)N2	/	/	/	/	/	-3.6*
COc1cc(/C=C2\C(=O)N(c3cccc(C(=O)O)c3)N=C2C)c([N+](=O)[O-])cc1OC	/	/	/	74.7*	/	/
CCOc1ccccc1/C=C1/C(=O)NN(c2ccc(I)cc2)C1=O	/	/	/	18.1	/	/
O=[N+]([O-])c1cccc(S(=O)(=O)Nc2ccc3c(c2)OCCO3)c1	/	/	/	-11.2	/	/
Cc1cccc(CN2CCN(S(=O)(=O)c3ccc(Cl)cc3)CC2)c1	/	/	/	-3.9	/	/
CCc1ccccc1-n1c(SCC(=O)Nc2ccc3c(c2)OCCO3)nc2[nH]ncc2c1=O	4.9	-21.9	15.8	3.4	3.4	-2.31
Cc1oc(-c2ccccc2Cl)nc1CSCC(=O)N1CCCC1	86.6*	13.7	-0.6	10.6	9.7	-1.44
CCOc1ccccc1N1CCN(C(=O)c2cc(-c3cccc(C)c3)nc3ccccc23)CC1	/	/	/	9.2	/	/
C=CCN1C(=O)/C(=C\c2ccc(-c3ccc(C(=O)O)cc3)o2)C(=O)NC1=S	/	/	/	102.3*	/	/
O=[N+]([O-])c1cccnc1N1CCC(c2cc(-c3ccc(Cl)cc3Cl)n[nH]2)CC1	/	0.1	-9.8	/	/	-2.74
Cc1n[nH]c(C)c1N=Nc1cc(Cl)ccc1Cl	/	13.3	53.7*	/	/	-1.16
Cc1ccc(S(=O)(=O)N2CCC(O)CC2C)cc1 (centres undefined)	/	/	/	-13.5	/	/
O=C(O)C1Nc2c(Cl)cc(Cl)cc2C2C=CCC12 (centres undefined)	/	/	/	102.7*	/	/
COc1cc(Br)c(/C=C2\C(=O)N(c3ccc(S(N)(=O)=O)cc3)N=C2C)cc1OC	/	/	/	-2.4	/	/
COc1ccc(/C=C2/SC(=O)NC2=O)c(OC)c1	/	/	/	-2.5	/	/
C=CCOc1ccc(/C=C2\SC(=Nc3ccccc3)NC2=O)cc1OC	/	/	/	63.5*	/	/
Cc1cc(C)nc(NN2C(=O)/C(=C/c3ccc(O)cc3)SC2=S)n1	/	-71.6	1.3	8.8	/	-3.55*
SMILES	HEK293 NFkB inh	PLK1 PBD inh	PLK1 inh	HePTP inhibitor	AP complement	Pyk2 oligo antag
CCc1nnc(NC(=O)CSc2nnc(-c3c[nH]c4ccccc34)n2CCOC)s1	-7.6	21.1	-8.5	5.7	15.1	-0.32
O=C(COc1ccccc1)Nc1nnc(-c2ccccc2)o1	-2.7	-9.7	-6.9	-8.7	-0.8	/
O=C(CCN1C(=O)/C(=C\c2cccs2)SC1=S)Nc1cccc(C(=O)O)c1	/	/	/	92.9*	/	/
COc1cc(NC(=O)c2cccc3c2C(=O)N(Cc2cccnc2)C3)cc(OC)c1OC	58.3*	/	/	-0.5	9.7	/
FC(F)(F)c1cccc(-c2nnc(-c3ccccc3)c(N3CCOCC3)n2)c1	/	-16.5	-9.4	/	/	-3.87*
O=C(O)CCCCCCCCCCN1C(=O)/C(=C/c2cccc(Br)c2)SC1=S	/	/	/	101.5*	/	/
CCOC(=O)c1ccc(-c2c(C(=O)OCC)oc3cc(O)c(CC)cc3c2=O)o1	-8.5	0.0	-1.8	-0.2	6.3	-3.66*
Cc1cc(C)nc(/N=C(/N)Nc2ccc(S(=O)(=O)Nc3nccc(C)n3)cc2)n1	/	/	/	10.6	/	/
CCCCn1c(SCC(=O)c2ccc(OC)cc2OC)nc2cc(S(N)(=O)=O)ccc21	6.9	-3.0	-10.7	11.9	18.7	0.06
O=c1[nH]c(=O)n(Cc2ccco2)c2c1C(C(F)(F)F)(C(F)(F)F)N=C(CCC1CCCCC1)N2	/	-5.3	-12.9	/	/	-4.06*
CC(C(=O)NN)C1=NC(C)(C)Cc2ccccc21 (centres undefined)	/	/	/	54.5*	/	/
O=C(Nc1ccc(I)cc1Cl)c1ccc([N+](=O)[O-])cc1	/	/	/	87.8*	/	/
O=c1c(-c2ccc3c(c2)OCCO3)coc2cc(O)cc(O)c12	-51.8	-17.3	-7.0	1.4	3.9	-3.7*
Cc1ccc(OC(=O)C(F)(F)F)c2c1NCCC2	3.0	0.5	1.7	4.4	34.6*	0.35
CCOC(=O)c1[nH]c2ccccc2c1CCCN1C(=O)c2ccccc2C1=O	/	-4.3	-11.8	/	/	-3.03*
N=c1n(CCN2CCCCC2)c2ccccc2n1CC(O)c1cccc(Br)c1 (centres undefined)	5.8	-26.7	10.6	-10.4	5.6	-1.09
COc1ccc(-c2nc(CS(=O)CC(=O)NCc3ccco3)c(C)o2)cc1 (centres undefined)	3.4	-24.1	6.0	-10.4	-0.8	/
O=C(O)c1ccc(NC(=O)c2ccc3c(c2)C(=O)N(c2ccc([N+](=O)[O-])cc2)C3=O)cc1	/	/	/	59.1*	/	/
COc1ccc(C(=O)NC(Nc2ccccc2)C(Cl)(Cl)Cl)cc1OC (centres undefined)	/	/	/	5.5	/	/
O=C1c2ccccc2C(=O)N1Cc1nc2ccccc2c(=O)o1	/	/	/	7.6	/	/
Cc1ccccc1C(=O)NN1C(=O)/C(=C\c2cccnc2)SC1=S	/	/	/	0.7	/	/
COCCn1nnnc1C(c1ccc(OC)c(OC)c1)N1CCN(c2nc3ccccc3s2)CC1 (centres undefined)	1.3	-19.4	-7.7	3.4	-11.1	-3.37*
C/C(=N/Nc1nc(-c2ccccc2)cs1)C(C)(C)C	/	/	/	-12.7	/	/
COc1cccc(-n2c(SCC(=O)N3CCOCC3)nnc2-c2c[nH]c3ccccc23)c1	4.3	7.3	63.4*	9.8	8.2	/
CCN(CC)Cc1c(O)ccc2c(=O)c(-c3ccc4c(c3)OCCO4)coc12	/	10.4	-9.6	/	/	-1.55
CCOc1ccc(-c2nc(CSCC(=O)NCc3ccco3)c(C)o2)cc1	83.1*	/	/	5.4	19.8	0.18
CCCc1cc2c(=O)c(-c3ccc4c(c3)OCCO4)coc2cc1OC(=O)c1ccco1	/	26.5	-11.6	/	/	-3.03*
Cc1c(-c2ccco2)[n+](=O)c2c(n1[O-])CCC2	1.9	-7.2	-13.3	0.9	16.5	0.17
